According to the RNAGym collection of RNA variant scans (doi:10.1126/science.aae0568):
Variants at the floor of the assay were thinned out.

B1: tRNA (parent)
chain: GUUCCGUUGGCGUAAUGGUAACGCGUCUCCCUCCUAAGGAGAAGACUGCGGGUUCGAGUCCCGUACGGAACG

Variants of: B1
Experiment: yeast fitness relative to wild type (ratio to wild type); higher = fitter; tRNA-Arg(CCU), competitive growth, 37 C, YPD
Method in brief: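 Changes in genotype frequencies gave Darwinian fitness relative to wild type. Frequencies were read by 100-nucleotide paired-end sequencing of gene amplicons before and after pooled Saccharomyces cerevisiae strains, carrying tRNA-Arg(CCU) gene variants at the native locus, were competed in YPD at 37°C for 24 hours in six replicates. A genotype was kept only with ≥ 100 starting reads, and estimates < 0.5 were set to 0.5.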

Variant | yeast fitness
C27U C31A U35C C55G C66U A70C | ≤ 0.5
C4A A14U C34G C55U A65C | ≤ 0.5
A36C A45C G48A A65C | ≤ 0.5
C5U U32A A43G | ≤ 0.5
C24G A42C C55A U59A A70U | ≤ 0.5
U7A A36C G51C G63A | ≤ 0.5
G17A C46U U59A | 0.584
C5G G25C | 1.06
C11A C29U A43C A65U | ≤ 0.5
U8G C24U C29G C31A A45G C61U A65C G67A G68A | ≤ 0.5
A21C C24A U32A | ≤ 0.5
G23A U26A G50C U53C | ≤ 0.5
U16A C66U | 0.897
C4U A36U G41C C55U U64C | 0.587
G9A U54C | 0.841
C5G U59A | 0.896
A37C A42U C49A | ≤ 0.5
C4A A15G C62U | 0.594
U7C U13C C31G C34U C55U G58A C61U | ≤ 0.5
A14U G41C | 0.565
C11U G41A C60G A65G | 0.624
C5U C30G C55G | ≤ 0.5
U16A A42C A69U | 0.505
C5G C27U A57U | ≤ 0.5

Variant | yeast fitness
C31U A40G G48C A57U U59A A69C | ≤ 0.5
A15C C22A G25C U28A A36U A57C A65C G68C | 0.568
C4G A14C G48C A69U A70G | ≤ 0.5
A14G C27G U54C | ≤ 0.5
U13C G44C G58C | 0.661
C4A G17A C62A | ≤ 0.5
G6A U19C A20U C22U C27G | ≤ 0.5
A21C C46G C49G G56A | 0.528
C11G A21U A42U | ≤ 0.5
C31U G51A | 0.892
C5U A20U C30A G67A A70G | 0.657
G9A C30U G44A | 0.615
A37G A40C A43C G67U | ≤ 0.5
C4A C27G G52A | 0.713
U32C A42C C46U | 0.63
C24U C46A A57G | 0.749
C11U C22G C34G A70C | ≤ 0.5
A15G C46G G67A | 0.623
A21G A70G | 0.992
U3A C11U | 0.808
G25A G56C | 0.711
C11G G41C | 0.662
U16C G56A G67C | 0.514
G12C G23C A45U | 0.609

Variant | yeast fitness
G9C G10A G12C G25C G52C | ≤ 0.5
C4U C31U | 0.966
C27U G48C A57C | ≤ 0.5
C4G G38A G67A | ≤ 0.5
G12C U54A A65C | ≤ 0.5
C30U G44A G48C | ≤ 0.5
A15U U16G U35A U59A | ≤ 0.5
C30U G50A | 0.83
G10C C30U C66A | ≤ 0.5
U16C C27U G63A A65G | ≤ 0.5
C4G A14G U64C | ≤ 0.5
U47C G50A G68C | 0.539
C24U C30A C60U | ≤ 0.5
A20G G25A C31G C62A | ≤ 0.5
C27G U59C C66G | ≤ 0.5
A14G A42C G50A A70C | 0.593
C5G C11A A14G G25C C29G A57U C66U | ≤ 0.5
C11U A42G G51U A57U | ≤ 0.5
U16A C31A A40C G52C | ≤ 0.5
G12A C24G A40C A42G A43C C46U G68C A69U | ≤ 0.5
C4U U7G G56C C60G C66U | ≤ 0.5
A20C A69U | 1.04
C4A G25C C61A | 0.694
A36C U54A | ≤ 0.5

Variant | yeast fitness
A15C U19A U64A A65G G67U | ≤ 0.5
G10A A20C G38A G41A U47A | ≤ 0.5
A42C C62U | 0.829
U2A C30A G52A A65U | ≤ 0.5
C31G C34G A45U G63C | ≤ 0.5
U13C C22U A45C G48C | ≤ 0.5
G6C C33G C34U U64A | 0.684
U8C G9A G12A C60U | ≤ 0.5
A45U U47A | 0.786
C29U U59G | 0.83
A15C U59G | 0.673
C11G G67A | 0.635
A14U C31A C66A | ≤ 0.5
C4U C11G G51A U59A C62G | ≤ 0.5
G38A A42C U54C C62G A65C C66A | ≤ 0.5
A20C U28A | 0.672
C4U A42C A45G C66A A69U | ≤ 0.5
U2C C4G C22U C30A A65U | ≤ 0.5
G6A A20C C29A G44C | ≤ 0.5
C31G A40G C46A | 0.618
U35C A40U A42G U47C | 0.601
C5A U59A C60U | ≤ 0.5
G12A C33U | 0.839
U54G G63C | ≤ 0.5

Variant | yeast fitness
G58A G67C | 0.988
G18A U19A C27U G67A | ≤ 0.5
C4G C11U A14U G23A C62A | ≤ 0.5
U8C A14C C55U C61G C62G | ≤ 0.5
A43G A57G | 0.924
U8C G17A C46A A65G | ≤ 0.5
C4G A14G C31A | 0.528
A21C G67A | 0.8
G6A A20U G52C | ≤ 0.5
C24A C29G A43C A70C | ≤ 0.5
A14G A36U A65G | ≤ 0.5
C4G G41A | 0.768
A45G A70C | 0.989
A21G C29U A37U G63C | ≤ 0.5
C5A G6A U7A A43U G44A C46A | 0.691
C22A C24G U32C C34U | ≤ 0.5
A15U C66U A70C | 0.566
C30U C55U G67U | ≤ 0.5
C5G C24U C27A G51C G56C | ≤ 0.5
U3A C33U G44A | ≤ 0.5
U2A C29U A37G | ≤ 0.5
C11A U16C G18C U35C A45C A57C G68C | 0.515
U2G C4A C22U U28G A42U C49A | ≤ 0.5
G10A A14C G17A C22G C24G C30A | 0.775

Variant | yeast fitness
G18C A57U | 0.555
C34A C49U U59C | ≤ 0.5
A21C C62U C66A | ≤ 0.5
U8G G10C A40C | ≤ 0.5
G41C G52C A65U | ≤ 0.5
A14U A40U U54A A70G | 0.568
G6C A45C | 0.614
C27G C30G | ≤ 0.5
C30U A45U A69U | 0.797
C62U A65U G67A | 0.532
C5G C27U G41C C61U C66G | ≤ 0.5
U3A A37C C62U | 0.529
C4G G9A G39A G63A | ≤ 0.5
C5U U13C U19A A21U C24A U54C U59C A69G | 0.524
A37G U53C A57C | ≤ 0.5
U16C G18A C24G A45U U47C | ≤ 0.5
U26A G38C G58C U64A | ≤ 0.5
G9U C22U | 0.715
G44C C49G U59A | ≤ 0.5
U8C C11U C24G A45C | 0.629
U7C C30U | 0.826
C62U G63C U64C | 0.789
A45G C61U | 1.03
C24U U53A C55A | 0.65

Variant | yeast fitness
U32C A37C G38A G63A | 0.533
C4U G9A C24G A37C A57U | 0.543
U3G C30G A40C C46U | 0.57
C5A U16A A45G G50A G56A | ≤ 0.5
C27U C31G A40G | ≤ 0.5
U8A G9C G38A A40C U59C | 0.638
U8A U16G C30U C33G A37C A43G | ≤ 0.5
U8A C22G C46G C66U | 0.567
A45G C55U A65C | ≤ 0.5
C31G G38C A43U | 0.538
A57G A65G C66U | 0.65
C11G C60G G67C | 0.667
A43G G68A | 0.873
G23U C49G A70U | ≤ 0.5
A21C C27U C49U G58C C61A A65U A69U | ≤ 0.5
C5U U13G C33A A37C A70G | ≤ 0.5
U2G A15G U26C C34U | 0.611
G9C A40G A42G A57U C62G C66U | 0.565
U19A A20U U53C | ≤ 0.5
C5U C49A C60G | 0.754
C24A C29A G44A C46G G50A A65U | 0.556
C11A G17A | 0.579
G52C A57U C62U C66G | ≤ 0.5
